Drawing on ChEMBL document CHEMBL1133181, “A novel approach for the virtual screening and rational design of anticancer compounds” (J Med Chem, 2000), this text covers IC50 for 16 compounds.

≈ marks a conversion by molar mass, not a printed value.

Assay [1] is described as follows: Antitumor activity to reduce proliferation of human T-lymphocyte CEM/0 cells by 50%. The class given is functional, cell-based. Put shortly:
(§1)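 CEM or Molt4/C8 cells were seeded into 96-well wells with test compound and grown for 72 h at 37 °C in a humidified, CO2-controlled atmosphere. Cells were then counted with a Coulter counter. IC50 is the compound concentration that reduced the number of living cells by 50%.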

Assay [2] in a line: Antitumor activity to reduce proliferation of human T-lymphocyte Molt4/C8 cells by 50%. The class given is functional, cell-based. The conditions noted are these: molt-4. Put shortly: as §1
Assay [3] concerns L1210. The assay can be described thus: Antitumor activity to reduce proliferation of murine leukemia L1210/0 cells by 50%. The class given is functional, cell-based, Mus musculus. Summed up:
(§2)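 L1210 murine leukemia cells were incubated in 96-well microtiter wells with test compound for 48 h at 37 °C under humidified, CO2-controlled conditions. Cell numbers were then counted with a Coulter counter. IC50 was taken as the concentration giving a 50% reduction in living cell count.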

Assay [4] is described as follows: Concentration required to reduce proliferation of human T-lymphocyte CEM/0 cells by 50%. The class given is functional, cell-based. Summed up:
as §1

Assay [5] in a line: Concentration required to reduce proliferation of human T-lymphocyte Molt4/C8 cells by 50%. The class given is functional, cell-based. The settings on record: molt-4. Summed up:
as §1

Assay [6] relates to L1210. The assay can be described thus: Concentration required to reduce proliferation of murine leukemia L1210/0 cells by 50%. The class given is functional, cell-based, Mus musculus. Summed up:
as §2

Consider `O=c1ccn(C2CCCC2CO)c(=O)[nH]1` (trans isomer), for which the half-maximal inhibitory concentration (IC50) (in assay [1]; in assay [2]; in the assay on L1210 [3]) was more than 200 µg/mL throughout.

Take `OCC1CCCC1Cn1cnc2c(O)ncnc21` (cis isomer): the IC50 (in assay [4]; in assay [5]; with L1210 [6]) was more than 200 µg/mL each time.

As to `OCC1CCCC1n1cnc2c(O)ncnc21` (trans isomer), the IC50 (in assay [4]; in assay [5]; in the assay on L1210 [6]) was more than 200 µg/mL each time.

With `O=c1[nH]c(=O)n(C2CCCC2CO)cc1I` (stereo in doubt; 4a), the concentration for half-maximal inhibition (IC50) (usually the point on the concentration scale where inhibition reaches its midpoint) amounted to 57.4 µg/mL (≈ 171 µM) in assay [1], 77.4 µg/mL (≈ 230 µM) in assay [2] and 52.3 µg/mL (≈ 156 µM) in the assay on L1210 [3].

With `O=c1ccn(CC2CCCC2CO)c(=O)[nH]1` (configuration not stated), the 50% inhibitory concentration (IC50) (in assay [1]; in assay [2]; in the assay on L1210 [3]) was more than 200 µg/mL throughout.

For the compound `O=c1[nH]c(=O)n(CC2CCCC2CO)cc1I` (cis isomer), the IC50 in assay [1] was found to be 117 µg/mL (≈ 334 µM); in assay [2], 108 µg/mL (≈ 308 µM); in the assay with L1210 [3], 71.1 µg/mL (≈ 203 µM).

`OCC1CCCC1n1cnc2c(Cl)ncnc21` (cis isomer): the IC50 was determined as 61 µg/mL (≈ 241 µM) in assay [1], 49.9 µg/mL (≈ 197 µM) in assay [2] and 62.8 µg/mL (≈ 249 µM) in the assay on L1210 [3].

For `O=c1[nH]c(=O)n(C2CCCC2CO)cc1I` (trans isomer), the IC50 (in assay [1]; in assay [2]; with L1210 [3]) was more than 200 µg/mL in each case.

For the compound `Nc1ncnc2c1ncn2C1CCCC1CO` (cis isomer), the half-maximal inhibitory concentration (IC50) (in assay [1]; in the assay on L1210 [3]) was more than 200 µg/mL each time.

Turning to `OCC1CCCC1n1cnc2c(Cl)ncnc21` (trans isomer), the IC50 amounted to 19 µg/mL (≈ 75.2 µM) in assay [1], 39.2 µg/mL (≈ 155 µM) in assay [2] and 56.1 µg/mL (≈ 222 µM) in the assay on L1210 [3].

For the compound `Nc1ncnc2c1ncn2CC1CCCC1CO` (trans isomer), the IC50 (in assay [1]; in assay [2]; in the assay on L1210 [3]) was more than 200 µg/mL throughout.

In the case of `OCC1CCCC1Cn1cnc2c(Cl)ncnc21` (trans isomer), the IC50 is 15 µg/mL (≈ 56.2 µM) in assay [1], 22.3 µg/mL (≈ 83.6 µM) in assay [2] and 48.7 µg/mL (≈ 183 µM) in the assay on L1210 [3].

With `Nc1ncnc2c1ncn2C1CCCC1CO` (trans isomer), the IC50 is 180 µg/mL (≈ 772 µM) in assay [1], more than 200 µg/mL in assay [2] and 179 µg/mL (≈ 767 µM) in the assay with L1210 [3].

For the compound `OCC1CCCC1Cn1cnc2c(Cl)ncnc21` (cis isomer), the IC50 in assay [1] is 16 µg/mL (≈ 60 µM); in assay [2], 6.54 µg/mL (≈ 24.5 µM); in the assay with L1210 [3], 14 µg/mL (≈ 52.5 µM).

Consider `O=c1[nH]c(=O)n(CC2CCCC2CO)cc1I` (trans isomer), for which the IC50 in assay [1] turned out to be 131 µg/mL (≈ 374 µM); in assay [2] it was 158 µg/mL (≈ 451 µM); in the assay on L1210 [3], 65.8 µg/mL (≈ 188 µM).

Regarding `Nc1ncnc2c1ncn2CC1CCCC1CO` (stereo in doubt; 7c), the IC50 was 108 µg/mL (≈ 437 µM) in assay [1], 100 µg/mL (≈ 404 µM) in assay [2] and 102 µg/mL (≈ 412 µM) in the assay with L1210 [3].
